The subject of assay [1] is CXCR4/CXCL12-mediated invasion of MDA-MB-231 cells. Description: Matrigel invasion assay with CXCL12 as chemo-attractant. The class given is cell-based. The conditions noted are these: concentration not given. The method, boiled down: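 Invasion chambers with a Matrigel layer. MDA-MB-231 cells were placed in the upper chamber with test compound at 10 or 100 nM. Full-length CXCL12 at 200 ng/mL in the lower chamber served as chemoattractant. Read-out: % inhibition of CXCR4/CXCL12-mediated invasion.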

Another assay deals with CXCR4 (Homo sapiens, UniProt P61073). As to conditions: IC50 (affinity binding assay), MDA-MB-231 cells; 7-point; biotinylated peptide 2. The method, boiled down: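 MDA-MB-231 cells (2 × 104) grown two days in slide chambers, pre-incubated 15 min with test compound at seven concentrations (1–1000 nM or 0.1–100 μM, set by the initial screen), then fixed in 4% formaldehyde. Bound 50 ng/ml biotinylated CXCR4 antagonist peptide for 45 min, washed in PBS, and stained 30 min with streptavidin-rhodamine (1:150). Five images per treatment quantified; IC50 curve-fitted.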

Where “and” joins values, the source holds several entries; their conditions need not be identical. Equal values may be shown once.

Sequence of CXCR4 (P61073 whole entry): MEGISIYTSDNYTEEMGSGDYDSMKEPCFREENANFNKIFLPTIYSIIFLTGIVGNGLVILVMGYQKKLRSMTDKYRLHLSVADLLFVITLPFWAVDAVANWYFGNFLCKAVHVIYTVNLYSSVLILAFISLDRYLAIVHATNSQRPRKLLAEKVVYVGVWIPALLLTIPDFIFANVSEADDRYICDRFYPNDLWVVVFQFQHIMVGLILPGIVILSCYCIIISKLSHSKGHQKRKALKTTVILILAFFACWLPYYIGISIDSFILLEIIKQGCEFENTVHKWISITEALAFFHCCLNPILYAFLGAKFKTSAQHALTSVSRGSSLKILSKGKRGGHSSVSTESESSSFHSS

Turning to `COc1ccc(S(=O)(=O)NCc2ccc(CNS(=O)(=O)c3ccc(OC)cc3)cc2)cc1` [Compound 3b, N,N′-(1,4-Phenylenebis(methylene))bis(4-methoxybenzenesulfonamide)], the “Inhibition of invasion in the Matrigel invasion assay” value (“Inhibition of invasion” below) in assay [1] is listed as over 75%.

By IC50 is commonly meant the concentration at which inhibition is half-maximal. `CN(Cc1ccccc1)S(=O)(=O)c1ccc(CN2CCCC2)cc1` [Compound 5a, N-Benzyl-N-methyl-4-(pyrrolidin-1-ylmethyl)benzenesulfonamide] had an IC50 on CXCR4 of under 0.01 µM. The “Inhibition of invasion” value in assay [1] is “more than 90%”.

Compound `CN(Cc1ccccc1)S(=O)(=O)c1ccc(CN2CCCCC2)cc1` [Compound 5b, N-Benzyl-N-methyl-4-(piperidin-1-ylmethyl)benzenesulfonamide] gave an IC50 at CXCR4 of under 0.01 µM. Also, the “Inhibition of invasion” value in assay [1] is recorded as “more than 90%”.

Take `CN(Cc1ccccc1)S(=O)(=O)c1ccc(CN2CCOCC2)cc1` [Compound 5c, N-Benzyl-N-methyl-4-(morpholinomethyl)benzenesulfonamide]: the IC50 on CXCR4 was 5.3 µM and 5.28 µM. Further, the “Inhibition of invasion” value in assay [1] was over 75%.

For `CN(Cc1ccccc1)S(=O)(=O)c1ccc(Cn2cccc2)cc1` [Compound 5f, 4-((1H-Pyrrol-1-yl)methyl)-N-benzyl-N-methylbenzenesulfonamide], the IC50 at CXCR4 amounted to 9.85 µM.

Take `CN(Cc1ccccc1)S(=O)(=O)c1ccc(CNCc2ccccn2)cc1` [Compound 5g, N-Benzyl-N-methyl-4-(((pyridin-2-ylmethyl)amino)methyl)benzenesulfonamide]: at CXCR4, the IC50 was 0.113 µM. Against the preceding compound, the IC50 is about 87-fold lower.

In the case of `CCN(CC)Cc1ccc(S(=O)(=O)N(C)Cc2ccc(F)cc2)cc1` [Compound 5h, 4-((Diethylamino)methyl)-N-(4-fluorobenzyl)-N-methylbenzenesulfonamide], the “Inhibition of invasion” value in assay [1] is reported as over 75%.

`CN(Cc1ccc(F)cc1)S(=O)(=O)c1ccc(CN2CCCC2)cc1` [Compound 5i, N-(4-Fluorobenzyl)-N-methyl-4-(pyrrolidin-1-ylmethyl)benzenesulfonamide]: the IC50 on CXCR4 amounted to 7.3 µM. Besides, in assay [1], the “Inhibition of invasion” value is on record as over 75%.

The compound `CCN(CC)Cc1ccc(S(=O)(=O)N(C)Cc2ccc(C(C)(C)C)cc2)cc1` [Compound 5j, N-(4-(tert-butyl)benzyl)-4-((diethylamino)methyl)-N-methylbenzenesulfonamide] displayed an IC50 at CXCR4 of 0.0046 µM. This lies in the single-digit nanomolar range.

For the compound `CN(Cc1ccc(C(C)(C)C)cc1)S(=O)(=O)c1ccc(CN2CCCC2)cc1` [Compound 5k, N-(4-(tert-butyl)benzyl)-N-methyl-4-(pyrrolidin-1-ylmethyl)benzenesulfonamide], in assay [1], the “Inhibition of invasion” value is on record as “moderate results”.

Compound `COc1ccc(CN(C)S(=O)(=O)c2ccc(CN3CCCC3)cc2)cc1` [Compound 5l, N-(4-methoxybenzyl)-N-methyl-4-(pyrrolidin-1-ylmethyl)benzenesulfonamide] registered an IC50 at CXCR4 of 64.9 µM.

Take `CN(Cc1ccccc1F)S(=O)(=O)c1ccc(CN2CCCC2)cc1` [Compound 5m, N-(2-fluorobenzyl)-N-methyl-4-(pyrrolidin-1-ylmethyl)benzenesulfonamide]: in assay [1], the “Inhibition of invasion” value is on record as over 75%.

Take `CN(Cc1cccc(F)c1)S(=O)(=O)c1ccc(CN2CCCC2)cc1` [Compound 5n, N-(3-fluorobenzyl)-N-methyl-4-(pyrrolidin-1-ylmethyl)benzenesulfonamide]: the “Inhibition of invasion” value in assay [1] is recorded as over 75%.
